The source made the active and inactive calls. The calls are words filed in the database; no cut-off is given here.
What was measured:
[1] = Unbound fraction in rat plasma at 5 uM incubated for 6 hrs by equilibrium dialysis based LC-MS/MS analysis; format: ADME, cell-free
Summary of the method: (§1)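 Equilibrium dialysis of plasma spiked at 5 μM final against DPBS, in triplicate, 6 h at 37 °C. Samples were matrix-matched, acetonitrile-extracted with carbamazepine as internal standard, and analyzed by LC-MS/MS. fu = buffer-side/plasma-side analyte:IS peak area ratio, mean of 3 replicates.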

[2] = Ratio of unbound drug concentration in Sprague-Dawley rat brain to plasma at 0.2 mg/kg, iv measured after 0.25 hrs by LC-MS/MS analysis; format: ADME, organism-based
Summary of the method: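 Male Sprague Dawley rats (n = 1) received a single IV dose through a jugular catheter, formulated in 10% ethanol/40% PEG400/50% DMSO at 0.5 mL/kg. Terminal plasma (K2EDTA) and whole brain were taken at 15 min. Brain was homogenized in isopropanol:water 7:3. Samples were acetonitrile-precipitated with carbamazepine as internal standard and quantified by LC-MS/MS against a plasma standard curve, with dilution correction.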

[3] = Unbound fraction in human plasma at 5 uM incubated for 6 hrs by equilibrium dialysis based LC-MS/MS analysis; format: ADME, cell-free; summary of the method: as §1
[4] = Unbound fraction in rat brain at 1 uM incubated for 6 hrs by equilibrium dialysis based LC-MS/MS analysis; format: ADME, tissue-based
Summary of the method: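 Naïve rat brain was homogenized in DPBS (1:3 w/w) and dialyzed against DPBS at 1 μM final, in triplicate, 6 h at 37 °C. Quantification was by LC-MS/MS. Diluted fu2 = buffer/homogenate peak area ratio, corrected to undiluted fu using the 1/4 dilution equation; mean of 3 replicates.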

[5] = target: Metabotropic glutamate receptor 7 (Homo sapiens) (UniProt Q14831); test: (§2) Negative allosteric modulation of human mGlu7 receptor expressed in HEK293-A co-expressing Galpha15 assessed as inhibition of DL-AP4 induced-calcium mobilization preincubated for 140 sec followed by DL-AP4 addition at EC20 concentration for 125 sec and measured after 90 sec addition of glutamate at EC80 concentration by Fluo-4 AM dye based fluorescence assay; format: functional, cell-based; conditions: time 355.0 sec
Summary of the method: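 HEK293 cells stably co-expressing human mGlu7 and mouse Gα15 were plated at 15,000/well in dialyzed-FBS medium and grown overnight at 37 °C. They were loaded with Fluo-4-AM (final 1.15 μM) for 50 min at RT, then read at RT in a triple-add assay with DL-AP4 as agonist. Compounds were run as 10-point 1:3 curves; ex 480/em 530 nm. Data were normalized to maximal agonist response and fitted to a four-parameter logistic equation.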

[6] = target: Metabotropic glutamate receptor 4 (Homo sapiens) (UniProt Q14833); test: Negative allosteric modulation of human mGlu4 receptor expressed in CHO cells co-expressing Gqi5 assessed as inhibition of glutamate induced calcium mobilization preincubated for 142 sec followed by glutamate addition at EC20 concentration for 120 sec and measured after 40 sec addition of glutamate at EC80 concentration by Fluo-4 AM dye based fluorescence assay relative to glutamate; format: functional, cell-based; conditions: time 302.0 sec
[7] = Drug metabolism in cryopreserved rat Hepatocyte assessed as amide hydrolysis mediated metabolite formation at 10 uM measured after 4 hrs; format: ADME, cell-based; conditions: hepatocytes
Summary of the method: (§3)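 Rat, dog, monkey and human hepatocytes were incubated with 10 μM compound and sampled at 0 and 4 h. Metabolites were tentatively identified by accurate-mass LC-MS (observed m/z). Retention times were taken from MS extracted ion chromatograms.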

[8] = target: Metabotropic glutamate receptor 8 (Homo sapiens) (UniProt O00222); test: as §2, with “mGlu8” for “mGlu7 receptor”, “HEK293-A” for “HEK293-A co-expressing Galpha15”, “glutamate” for “DL-AP4”; format: functional, cell-based; conditions: time 355.0 sec
Summary of the method: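 HEK293 cells stably co-expressing human mGlu8 and mouse Gα15 were plated at 15,000/well and grown overnight. Fluo-4-AM (final 1.15 μM) was loaded for 50 min at 37 °C, […]. The FDSS run was at RT: compound, then glutamate EC20, then EC80 additions. Compounds were run as 10-point 1:3 curves; ex 480/em 530 nm. Data were normalized to glutamate ECmax and fitted to a four-parameter logistic equation.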

[9] = Drug metabolism in cryopreserved dog Hepatocyte assessed as amide hydrolysis mediated metabolite formation at 10 uM measured after 4 hrs; format: ADME, cell-based, Canis lupus familiaris; conditions: hepatocytes; summary of the method: as §3
[10] = target: Metabotropic glutamate receptor 1 (Homo sapiens) (UniProt Q13255); test: Negative allosteric modulation of tetracycline-inducible human mGlu1 receptor expressed in human T-REx-293 cells by calcium mobilization assay; format: functional, cell-based
[11] = target: Metabotropic glutamate receptor 2 (Homo sapiens) (UniProt Q14416); test: Negative allosteric modulation of human mGlu2 receptor expressed in HEK293 cells harboring GIRK by thallium flux assay; format: cell-based
[12] = Drug metabolism in cryopreserved cynomolgus monkey Hepatocyte assessed as amide hydrolysis mediated metabolite formation at 10 uM measured after 4 hrs; format: ADME, cell-based, Macaca fascicularis; conditions: hepatocytes; summary of the method: as §3
[13] = target: Metabotropic glutamate receptor 3 (Homo sapiens) (UniProt Q14832); test: Negative allosteric modulation of human mGlu3 receptor expressed in HEK293 cells harboring GIRK assessed as maximal inhibition response by thallium flux assay relative to glutamate; format: cell-based; conditions: filed as negative allosteric modulator
[14] = Drug metabolism in cryopreserved human Hepatocyte assessed as amide hydrolysis mediated metabolite formation at 10 uM measured after 4 hrs; format: ADME, cell-based; conditions: hepatocytes; summary of the method: as §3

Metabotropic glutamate receptor 2 (Homo sapiens), sequence (Q14416 19-872 limits assumed): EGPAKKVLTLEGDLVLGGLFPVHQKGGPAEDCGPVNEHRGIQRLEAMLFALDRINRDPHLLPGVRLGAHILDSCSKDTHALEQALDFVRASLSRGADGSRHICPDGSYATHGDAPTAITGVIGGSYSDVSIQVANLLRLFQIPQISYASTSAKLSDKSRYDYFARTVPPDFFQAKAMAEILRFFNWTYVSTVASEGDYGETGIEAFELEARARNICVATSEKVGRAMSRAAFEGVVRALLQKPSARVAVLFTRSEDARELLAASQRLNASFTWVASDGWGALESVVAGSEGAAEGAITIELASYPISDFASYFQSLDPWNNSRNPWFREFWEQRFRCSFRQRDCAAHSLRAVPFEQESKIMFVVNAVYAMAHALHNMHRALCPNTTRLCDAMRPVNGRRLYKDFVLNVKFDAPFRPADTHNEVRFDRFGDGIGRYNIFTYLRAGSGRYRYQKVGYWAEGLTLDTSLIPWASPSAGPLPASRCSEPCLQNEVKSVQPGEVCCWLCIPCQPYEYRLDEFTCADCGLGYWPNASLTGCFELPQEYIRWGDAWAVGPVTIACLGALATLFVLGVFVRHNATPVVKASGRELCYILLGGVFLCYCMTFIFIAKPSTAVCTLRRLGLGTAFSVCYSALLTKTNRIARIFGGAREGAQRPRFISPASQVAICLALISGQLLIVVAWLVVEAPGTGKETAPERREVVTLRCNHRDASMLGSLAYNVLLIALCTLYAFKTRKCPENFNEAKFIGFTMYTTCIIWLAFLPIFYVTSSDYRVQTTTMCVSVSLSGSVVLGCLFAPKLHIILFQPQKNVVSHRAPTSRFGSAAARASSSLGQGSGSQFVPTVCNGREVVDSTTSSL
Metabotropic glutamate receptor 7 (Homo sapiens), sequence (Q14831 whole entry): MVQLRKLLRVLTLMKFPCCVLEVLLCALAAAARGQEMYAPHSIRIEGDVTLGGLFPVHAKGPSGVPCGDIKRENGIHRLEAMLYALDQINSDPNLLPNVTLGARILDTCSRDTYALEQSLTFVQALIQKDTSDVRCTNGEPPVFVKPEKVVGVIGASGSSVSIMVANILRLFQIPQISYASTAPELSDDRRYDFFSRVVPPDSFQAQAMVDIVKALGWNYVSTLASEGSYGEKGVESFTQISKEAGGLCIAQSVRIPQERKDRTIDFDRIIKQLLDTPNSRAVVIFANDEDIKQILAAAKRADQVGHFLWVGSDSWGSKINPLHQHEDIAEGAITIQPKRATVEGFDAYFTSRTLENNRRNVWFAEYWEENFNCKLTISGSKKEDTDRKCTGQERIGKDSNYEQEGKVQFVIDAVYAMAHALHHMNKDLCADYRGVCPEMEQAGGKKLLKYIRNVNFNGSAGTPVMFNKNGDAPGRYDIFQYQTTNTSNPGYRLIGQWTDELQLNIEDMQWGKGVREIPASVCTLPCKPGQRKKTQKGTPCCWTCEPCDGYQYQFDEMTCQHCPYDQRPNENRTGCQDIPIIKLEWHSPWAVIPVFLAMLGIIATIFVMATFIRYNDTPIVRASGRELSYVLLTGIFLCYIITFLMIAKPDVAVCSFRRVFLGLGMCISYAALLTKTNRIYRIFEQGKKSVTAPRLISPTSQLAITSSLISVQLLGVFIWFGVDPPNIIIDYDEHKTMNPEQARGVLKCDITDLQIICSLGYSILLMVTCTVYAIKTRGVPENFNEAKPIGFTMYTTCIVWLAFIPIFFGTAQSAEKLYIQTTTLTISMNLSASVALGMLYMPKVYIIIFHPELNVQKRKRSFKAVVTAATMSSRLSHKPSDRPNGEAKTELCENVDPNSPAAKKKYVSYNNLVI
Metabotropic glutamate receptor 4 (Homo sapiens), sequence (Q14833 whole entry): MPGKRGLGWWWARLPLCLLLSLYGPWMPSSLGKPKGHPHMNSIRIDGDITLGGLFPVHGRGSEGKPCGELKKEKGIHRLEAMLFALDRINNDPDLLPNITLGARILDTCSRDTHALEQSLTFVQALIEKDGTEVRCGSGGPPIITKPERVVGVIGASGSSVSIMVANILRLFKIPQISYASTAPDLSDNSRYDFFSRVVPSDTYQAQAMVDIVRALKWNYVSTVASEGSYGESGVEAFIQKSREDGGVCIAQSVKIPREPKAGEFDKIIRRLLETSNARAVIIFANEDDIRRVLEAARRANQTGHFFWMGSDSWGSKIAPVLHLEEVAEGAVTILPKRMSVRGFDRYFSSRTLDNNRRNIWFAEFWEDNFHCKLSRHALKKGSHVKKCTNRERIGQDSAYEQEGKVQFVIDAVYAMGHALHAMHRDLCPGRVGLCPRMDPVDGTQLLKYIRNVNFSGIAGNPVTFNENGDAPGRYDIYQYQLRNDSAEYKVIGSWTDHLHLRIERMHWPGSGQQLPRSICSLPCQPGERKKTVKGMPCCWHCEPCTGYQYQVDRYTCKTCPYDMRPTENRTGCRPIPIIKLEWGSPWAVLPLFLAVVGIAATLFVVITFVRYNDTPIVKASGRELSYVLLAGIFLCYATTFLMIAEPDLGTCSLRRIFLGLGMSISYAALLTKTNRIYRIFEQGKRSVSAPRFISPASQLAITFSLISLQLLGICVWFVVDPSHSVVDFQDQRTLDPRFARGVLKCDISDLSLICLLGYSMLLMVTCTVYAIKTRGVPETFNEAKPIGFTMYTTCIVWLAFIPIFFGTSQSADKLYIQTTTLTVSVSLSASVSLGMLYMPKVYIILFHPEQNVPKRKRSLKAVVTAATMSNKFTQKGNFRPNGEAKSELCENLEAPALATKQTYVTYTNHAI
Metabotropic glutamate receptor 8 (Homo sapiens), sequence (O00222 whole entry): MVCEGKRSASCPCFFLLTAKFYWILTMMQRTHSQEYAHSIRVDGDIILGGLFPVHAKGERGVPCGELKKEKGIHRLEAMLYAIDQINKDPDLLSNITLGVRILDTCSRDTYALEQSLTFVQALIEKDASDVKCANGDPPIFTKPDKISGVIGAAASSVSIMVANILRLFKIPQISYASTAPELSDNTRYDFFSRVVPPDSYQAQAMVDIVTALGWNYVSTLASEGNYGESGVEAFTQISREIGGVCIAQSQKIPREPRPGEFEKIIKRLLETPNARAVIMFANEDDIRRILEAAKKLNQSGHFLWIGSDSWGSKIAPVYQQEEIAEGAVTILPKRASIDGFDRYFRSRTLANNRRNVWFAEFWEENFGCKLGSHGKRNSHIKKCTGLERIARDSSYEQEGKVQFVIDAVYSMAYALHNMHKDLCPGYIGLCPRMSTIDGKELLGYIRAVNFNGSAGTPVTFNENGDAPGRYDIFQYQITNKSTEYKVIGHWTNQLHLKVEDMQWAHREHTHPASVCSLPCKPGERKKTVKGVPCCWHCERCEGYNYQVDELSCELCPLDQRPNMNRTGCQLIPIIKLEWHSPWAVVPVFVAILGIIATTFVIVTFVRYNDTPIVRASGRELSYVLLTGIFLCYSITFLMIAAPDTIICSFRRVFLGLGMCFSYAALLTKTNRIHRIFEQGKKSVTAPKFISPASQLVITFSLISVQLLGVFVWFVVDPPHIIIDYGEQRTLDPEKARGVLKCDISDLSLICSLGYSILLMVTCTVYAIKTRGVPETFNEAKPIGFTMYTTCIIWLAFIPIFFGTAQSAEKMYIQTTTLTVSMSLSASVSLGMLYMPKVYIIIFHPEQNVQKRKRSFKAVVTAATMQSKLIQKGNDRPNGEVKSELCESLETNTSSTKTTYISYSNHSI
Metabotropic glutamate receptor 3 (Homo sapiens), sequence (Q14832 23-879 limits assumed): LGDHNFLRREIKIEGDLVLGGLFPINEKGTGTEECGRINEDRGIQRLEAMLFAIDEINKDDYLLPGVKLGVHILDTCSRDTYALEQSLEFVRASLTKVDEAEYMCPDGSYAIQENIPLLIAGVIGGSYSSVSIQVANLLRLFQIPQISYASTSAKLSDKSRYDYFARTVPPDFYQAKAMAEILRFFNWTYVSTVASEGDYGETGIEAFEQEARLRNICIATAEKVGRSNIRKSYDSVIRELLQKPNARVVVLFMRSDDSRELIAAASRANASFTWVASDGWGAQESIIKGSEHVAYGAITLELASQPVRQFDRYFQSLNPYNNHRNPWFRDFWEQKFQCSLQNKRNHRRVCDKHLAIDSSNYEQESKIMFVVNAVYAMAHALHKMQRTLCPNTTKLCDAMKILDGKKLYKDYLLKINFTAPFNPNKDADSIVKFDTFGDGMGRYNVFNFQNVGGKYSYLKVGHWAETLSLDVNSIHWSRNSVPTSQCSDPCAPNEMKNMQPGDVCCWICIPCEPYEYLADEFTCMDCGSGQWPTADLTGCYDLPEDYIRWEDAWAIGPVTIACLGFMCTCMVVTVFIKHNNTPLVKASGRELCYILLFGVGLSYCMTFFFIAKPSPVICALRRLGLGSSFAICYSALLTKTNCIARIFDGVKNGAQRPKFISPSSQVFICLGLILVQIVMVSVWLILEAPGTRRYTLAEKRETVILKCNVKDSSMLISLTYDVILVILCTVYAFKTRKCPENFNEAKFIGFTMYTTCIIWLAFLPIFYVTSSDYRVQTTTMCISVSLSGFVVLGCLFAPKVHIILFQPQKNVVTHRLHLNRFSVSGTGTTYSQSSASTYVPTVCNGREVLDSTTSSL

Cc1cc(Oc2cnn(C)c2C(F)(F)F)cc(C(=O)Nc2nc(C)cs2)n1
Fu [1]: Not_determined(Unstable) | K(p,uu,brain) [2]: Not_determined(Unstable) | Fu [3]: 0.004 | Fu [4]: 0.003

Cc1cccc(NC(=O)c2cc(Oc3cc(C)nn3C)cc(C)n2)n1
Fu [1]: Not_determined(Unstable) | K(p,uu,brain) [2]: Not_determined(Unstable)

Cc1cc(Oc2cnn(C)c2C(F)(F)F)cc(C(=O)Nc2ccc(F)cn2)n1
Fu [1]: Not_determined(Unstable) | K(p,uu,brain) [2]: Not_determined(Unstable) | Fu [4]: 0.002

Cc1cccc(NC(=O)c2cc(Oc3cnn(C)c3C(F)(F)F)cc(C)n2)n1
Fu [1]: Not_determined(Unstable) | K(p,uu,brain) [2]: Not_determined(Unstable)

Cc1cc(Oc2cnn(C)c2)cc(C(=O)Nc2ccc(F)cn2)n1
Activity [5]: inactive | Activity [6]: inactive | Drug metabolism [7]: metabolite_detected | Activity [8]: inactive | Drug metabolism [9]: metabolite_detected | Activity [10]: inactive | Activity [11]: inactive | Drug metabolism [12]: metabolite_detected | Imax [13]: 58% | Drug metabolism [14]: metabolite_detected

Cc1cccc(NC(=O)c2cc(Oc3ccnn3C)cc(C)n2)n1
Fu [1]: Not_determined(Unstable) | K(p,uu,brain) [2]: Not_determined(Unstable)

Cc1cc(Oc2ccnn2C)cc(C(=O)Nc2nc(C)cs2)n1
Fu [1]: 0.219

— ChEMBL document CHEMBL6074702, “Discovery of 4-(5-Membered)Heteroarylether-6-methylpicolinamide Negative Allosteric Modulators of Metabotropic Glutamate Receptor Subtype 5” (ACS Med Chem Lett, 2024)
